In ChEMBL document CHEMBL1142581, “Resveratrol derivatives from the roots of Vitis thunbergii” (J Nat Prod, 2005):

Key:
[1] = Antioxidant activity assessed as ABTS radical scavenging activity; format: functional
Method in brief: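 ABTS radical cation generated from 7.5 mM ABTS with 2.5 mM […], then diluted. Various concentrations of vehicle, test agents or Trolox (positive control) were mixed with an equal volume of the diluted radical solution for 6 min. Remaining radical was read as absorbance at 734 nm. EC50 calculated, mean ± SD (n=6).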

[2] = Antiplatelet activity against citreated rabbit platelet assessed as arachidonic acid-induced platelet aggregation; format: functional, cell-based; conditions: Oryctolagus cuniculus
Method in brief: (§1)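 Washed platelets from fresh rabbit blood, preincubated 2 min at 37 °C with various compound concentrations or 0.5% DMSO (control), then challenged with arachidonic acid or U46619. Turbidimetric aggregation: platelet suspension set as 0% and platelet-free Tyrode solution as 100%. Inhibition % = [1 − sample/control aggregation] × 100. IC50 reported as mean ± SD (n=4).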

[3] = Antiplatelet activity against citreated rabbit platelet assessed as inhibition of 9,11-dideoxy-11 alpha, 9 alpha epoxy-methanoprostaglandin F2alpha-induced platelet aggregation; format: functional, cell-based; conditions: Oryctolagus cuniculus; method in brief: as §1

EC50 [1] [µM]	IC50 [2] [µM]	IC50 [3] [µM]	Structure (SMILES)
4.8	5.7	3.9	Oc1ccc([C@H]2Oc3cc(O)cc(/C=C/c4ccc5c(c4)[C@H](c4cc(O)cc6c4[C@H](c4cc(O)cc(O)c4)[C@@H](c4ccc(O)cc4)O6)[C@H](c4ccc(O)cc4)O5)c3[C@@H]2c2cc(O)cc(O)c2)cc1
4.4	7	3.1	O=Cc1ccc2c(c1)C(c1cc(O)cc3c1[C@H](c1cc(O)cc(O)c1)[C@@H](c1ccc(O)cc1)O3)[C@H](c1ccc(O)cc1)O2 (some centres undefined)
2.8	> 100	> 100	Oc1ccc(/C=C/c2cc(O)cc3c2[C@H](c2cc(O)cc(O)c2)[C@@H](c2ccc(O)cc2)O3)cc1
5.4	8.1	5.9	Oc1ccc([C@@H]2c3c(O)cc4c5c3[C@@H]([C@@H](c3ccc(O)cc3)c3c(O)cc(O)cc3[C@@H]5[C@@H](c3ccc(O)cc3)O4)[C@H]2c2cc(O)cc(O)c2)cc1 [AMPELOPSIN C]
–	32.7	–	CC(=O)Oc1ccccc1C(=O)O [ASPIRIN]
6.6	9	7.5	Oc1ccc(/C=C/c2cc(O)cc3c2[C@@H](c2cc(O)cc4c2[C@H](c2cc(O)cc5c2[C@@H](c2cc(O)cc(O)c2)[C@H](c2ccc(O)cc2)O5)[C@@H](c2ccc(O)cc2)O4)[C@H](c2ccc(O)cc2)O3)cc1 [MIYABENOL A]
28.4	–	–	Cc1c(C)c2c(c(C)c1O)CCC(C)(C(=O)O)O2 (centres undefined) [TROLOX]
13.8	10.3	13.3	Oc1ccc([C@H]2c3c(O)cc(O)cc3[C@H]3c4c(cc(O)cc4[C@@H]2c2cc(/C=C/c4cc(O)cc5c4[C@H](c4cc(O)cc(O)c4)[C@@H](c4ccc(O)cc4)O5)ccc2O)O[C@@H]3c2ccc(O)cc2)cc1 [VITISIN A]
3.6	> 100	7.8	O=Cc1ccc(O)c([C@H]2c3cc(O)cc4c3[C@H](c3cc(O)cc(O)c3[C@@H]2c2ccc(O)cc2)[C@@H](c2ccc(O)cc2)O4)c1 [VITISINOL B]
4.5	13.4	10.5	O=C1C=C(/C=C/c2ccc(O)cc2)C[C@@H](c2cc(O)cc(O)c2)[C@H](c2ccc(O)cc2)C1 [VITISINOL C]
4.1	15	5.7	O=C1C=C(/C=C/c2ccc(O)cc2)[C@H]2C(=O)[C@@H]1[C@H](c1ccc(O)cc1)[C@H]2c1cc(O)cc(O)c1 [VITISINOL D]
